The list is not random: actives were taken first. Their share in the collection is about 3.5%.
RGS4 block = human RGS4 inhibition | 310,000 tested, 0.45% active | HEK293 M3R/RGS4 inducible, Fluo-4 calcium flux; active compounds read high; triggered by carbachol at its EC20 | B-score at 10 µM;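 active means B-score, a plate-corrected calcium signal, over three deviations above library mean, with baseline fluorescence within five deviations of library mean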;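 further: RGS4 expression induced by doxycycline in cells with stable M3 receptor; B-score is computed from the integrated fluorescence ratio over baseline after carbachol; higher B-score means a larger calcium signal and so more RGS4 inhibition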
Target sequence (P49798 whole entry, looked up): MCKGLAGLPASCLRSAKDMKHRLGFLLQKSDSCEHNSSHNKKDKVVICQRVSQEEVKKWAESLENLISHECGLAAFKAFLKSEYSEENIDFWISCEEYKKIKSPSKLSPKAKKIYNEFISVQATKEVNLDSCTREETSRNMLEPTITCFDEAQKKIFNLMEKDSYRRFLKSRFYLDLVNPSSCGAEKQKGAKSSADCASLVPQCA
MrgX1 allo act = allosterically activates human MrgX1 receptor signaling; MrgX1-HEK293, Fluo-4 calcium flux, FDSS; active compounds read high; Q96LB2; AID 588675; 310,000 tested, 0.63% active; B-score at 10 µM;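 active means plate-corrected calcium response at least 3 library SD above typical, normal starting fluorescence, not activating the receptor alone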;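 further: compound read alongside a low EC10 to EC30 dose of BAM8-22 agonist; peak minus trough fluorescence over baseline measured at the second addition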
Target sequence (Q96LB2 whole entry, looked up): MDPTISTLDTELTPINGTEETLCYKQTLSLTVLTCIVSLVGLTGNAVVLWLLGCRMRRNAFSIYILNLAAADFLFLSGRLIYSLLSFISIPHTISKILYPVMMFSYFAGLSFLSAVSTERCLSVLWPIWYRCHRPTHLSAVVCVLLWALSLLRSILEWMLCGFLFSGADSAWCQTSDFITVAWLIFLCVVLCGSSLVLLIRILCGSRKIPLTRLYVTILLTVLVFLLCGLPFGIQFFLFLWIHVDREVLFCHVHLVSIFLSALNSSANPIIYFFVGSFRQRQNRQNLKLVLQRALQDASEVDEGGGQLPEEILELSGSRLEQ
RGS4 pot = potentiators or activators of RGS4. B-score at 10 µM. 310,000 tested, 0.92% active. HEK293 M3R/inducible RGS4, carbachol calcium flux Fluo4; active compounds read low;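 active means B-score of the integrated calcium signal more than 4 SD below the library mean, with starting fluorescence not abnormally high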;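 further: negative B-score means reduced calcium response which marks RGS4 activation or potentiation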
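Assay system: HEK293 FlpIn-TREx cells, stable M3R, doxycycline-inducible RGS4 / Probe or stimulus: carbachol, ECmax concentration / Times: overnight RGS4 induction, 30 min dye load 37 °C, 20 min compound RT / Signal: kinetic calcium fluorescence imaging with Fluo4-AM dye, 2 µM / Measure: Agonist-evoked peak-minus-minimum fluorescence over baseline, integrated ratio, B score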
MrgX1 antag = antagonists of human MrgX1 receptor | 310,000 tested, 1.3% active | B-score at 10 µM | MRGX1-HEK293 calcium flux, Fluo-4, BAM8-22 antagonism; active compounds read low;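 active means calcium-response B-score plate-corrected more than 3 library SD below zero, starting fluorescence within 5 deviations, no agonist response on first addition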;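 further: peak minus trough fluorescence over baseline after final BAM8-22 challenge near maximal dose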
MrgX1 agonist = agonists of human MrgX1 receptor | Q96LB2 | MrgX1-HEK293 cells, Fluo-4 calcium fluorescence, agonist mode; active compounds read high | B-score at 10 µM | 310,000 tested, 0.44% active;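 active means calcium response B-score plate-corrected fluorescence ratio at least 3 library SD, with starting fluorescence B-score inside 5 SD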
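Material: MrgX1-expressing HEK293 cells; input: 15,000 cells per well; doses: test compound given as first of three sequential additions; schedule: overnight plating before 1 h dye loading; technique: Fluo-4 NW calcium-flux fluorescence, kinetic read; evaluation: baseline-normalised fluorescence change ratio, B-scored; control set: plate-wise positive and negative controls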
Of the large screens only hits and unclear results are named; the others gave an inactive call.

COCCNCCCCOc1ccccc1-c1ccccc1	MrgX1 antag -5.2
O=C(c1ccc(Cl)nc1)c1cccs1	none
CN(C(=O)CN1CCN(c2ccccc2F)CC1)C1CCCc2ccccc21 (configuration not stated)	none
CCS(=O)(=O)N1N=C(c2cccc(NS(C)(=O)=O)c2)CC1c1ccccc1 (configuration not stated)	MrgX1 antag -5.5
O=C(O)CCCCCN1C(=O)/C(=C\c2cn(-c3ccccc3)nc2-c2cccs2)SC1=S	RGS4 pot -7
COc1ccc2nc(N3C(=O)/C(=C/c4ccccc4)NC3=S)sc2c1	MrgX1 allo act 6.78
NC(=O)c1cc(-c2ccccc2)sc1NC(=O)CN1CCCCC1	none
CCCCn1c(N)c(N(CCC(C)C)C(=O)c2ccc3c(c2)OCO3)c(=O)[nH]c1=O	MrgX1 antag -5.7
CC1=[N+](C)N(c2ccccc2)C(=O)C1N=C/C=C/c1ccccc1 (configuration not stated)	RGS4 pot -7.5
O=C1NC2(CCCCCC2)Oc2ccccc21	none
COCCN(C(=O)c1ccc(OC2CCN(S(=O)(=O)N(C)C)CC2)cc1)C(C)C	none
COc1cccc(/C=N/NC(=O)c2oc3nc(-c4ccccc4)cc(-c4ccco4)c3c2N)c1	MrgX1 antag -4.74
COc1ccc(OC)c(CNn2c(-c3ccccc3F)nc3ccccc3c2=O)c1	MrgX1 antag -4.8
Cc1ccc([N+](=O)[O-])cc1N/C=C1\CCCCC1=O	none
Cc1ccc(NC(=O)CSc2nc3[nH]ncc3c(=O)[nH]2)cc1Cl	none
CC(=O)Nc1cccc(C(=O)/C=C/c2ccc(/C=C/C(=O)c3cccc(NC(C)=O)c3)cc2)c1	RGS4 block 4.8
O=C(Cc1ccccc1)NNC(=S)NC(=O)c1cccs1	MrgX1 agonist 59.8
Cc1nc(N/N=C/c2ccc(O)cc2O)cc(N2CCOCC2)n1	RGS4 pot -7.6
CCc1ccc(-c2nc(CSCC(=O)N3CCN(c4ccccn4)CC3)c(C)o2)cc1	MrgX1 antag -7.1
Nn1c(-c2cccs2)nc2sc3c(c2c1=O)CCCC3	none
COc1ccc(-c2nn(-c3ccccc3)cc2/C=N/N=C(N)N)cc1OC	MrgX1 agonist 44.4
O=C(NCCc1ccccc1)c1ccc2nc(-c3ccco3)c(-c3ccco3)nc2c1	MrgX1 antag -7.87
COCCN(C(=O)COC(=O)CCc1ccccc1OC)c1c(N)n(Cc2ccccc2)c(=O)[nH]c1=O	MrgX1 antag -6
S=C(Nc1ccc(Oc2ccccc2)cc1)Nc1cccnc1	none
O=C(CSc1nnc(-c2ccncc2)n1-c1ccc(F)cc1)NNC(=O)c1cccc(O)c1	none
CCN(CC)CC#CCOC(=O)C(O)(c1ccccc1)C1CCCCC1 (configuration not stated)	RGS4 pot -7
COc1ccccc1CNC(=O)CSc1ccc(-c2cccc([N+](=O)[O-])c2)nn1	none
CC1CC(CC(C)C(=O)NC(=S)Nc2ccc(S(N)(=O)=O)cc2)C(=O)O1 (configuration not stated)	MrgX1 antag -6.5
Cn1c(=O)n(CCc2ccccc2)c(=O)c2c1nc1n2CCCN1CCc1ccccc1	RGS4 pot -7.7
Cn1c(Cc2cccc3ccccc23)nnc1SCc1ccc([N+](=O)[O-])cc1	MrgX1 antag -8.6
N#CC(=C=[N-])C1=C(C#N)C(c2ccccc2F)C([n+]2ccccc2)C(O)(C2CC2)N1 (configuration not stated)	MrgX1 agonist 48
COC(CNC(=O)CCc1c(C)nc2c(-c3ccccc3)c(C)nn2c1C)OC	none
O=C(Cn1cnc([N+](=O)[O-])c1)c1ccc(F)cc1	MrgX1 allo act 11
c1cnc(N2CC[N+]3(CCCC3)CC2)nc1	RGS4 pot -7.73
Cc1cccc(N2CCN(C(=O)c3ccc4nc(-c5ccco5)c(-c5ccco5)nc4c3)CC2C)c1 (configuration not stated)	MrgX1 antag -7.62
O=C(c1ccc(S(=O)(=O)N2CCOCC2)cc1)N1CCN(c2cccc(Cl)c2)CC1	none
COC(=O)c1cc2c(=O)c3ccccc3oc2nc1C	none
COc1cccc(C(=O)Nc2ccccc2F)c1	none
CC(CCc1ccccc1)NC(=O)C(Cc1ccccc1)NC(N)=O (configuration not stated)	none
CC1CCN(C(=O)Cn2cnc3c2c(=O)n(C)c(=O)n3C)c2ccccc2S1 (configuration not stated)	none
O=[N+]([O-])c1ccccc1COc1ccc(Cl)c2cccnc12	none
O=C(CN1CCN(C/C=C/c2ccccc2)CC1)NC(=O)NC1CCCCC1	RGS4 pot -7
CCOC(=O)c1cc(-c2cccnc2)nn1-c1ccccc1	none
CCN(CC)CCNC(=O)c1ccc(NC(=O)c2cccc(S(=O)(=O)N3c4ccccc4CC3C)c2)cc1 (configuration not stated)	RGS4 pot -8.4
Cc1cccc(-n2c(C)cc(/C=C3\NC(=O)NC3=O)c2C)c1	none
CCCN1CCC(NC(=O)C2CCCCC2C(=O)O)CC1 (configuration not stated)	none
COc1ccccc1C(C#N)N1N=C(C)CC1c1ccccc1 (configuration not stated)	MrgX1 agonist 28
Cc1cc(=O)[nH]c(N2CCN(Cc3ccccc3)CC2)n1	none
CC1CN(C(=S)Nc2ccc(SC(F)F)cc2)CC(C)O1 (configuration not stated)	none
CCC(C)(C)NC(=O)C(c1ccc(F)cc1)N(Cc1cccs1)C(=O)c1cnccn1 (configuration not stated)	MrgX1 antag -5.32
COc1cc(/C=C2\C(=N)N3N=C(S(C)(=O)=O)SC3=NC2=O)ccc1OC(=O)c1cccs1	MrgX1 allo act 8.24
CCCN1CCC(NC(=O)C2CC=CCC2C(=O)O)CC1 (configuration not stated)	none
CC12CCC(C/C1=N\OC(=O)c1ccc(F)cc1)C2(C)C (configuration not stated)	MrgX1 allo act 8.45
CCC(C)N(C(=O)Cn1cnc2c1c(=O)n(C)c(=O)n2C)C1CCS(=O)(=O)C1 (configuration not stated)	none
COC(=O)c1cc(C(=O)c2cc(F)ccc2O)cn2c(=O)c3c(C)c(C)sc3nc12	RGS4 pot -7, MrgX1 antag -4.7
C=CCN(C(=O)CNC(=O)c1cccs1)C(C(=O)NC(C)(C)C)c1ccccc1 (configuration not stated)	none
CC(=O)N1CCN(CC(=O)Nc2ccccc2Sc2ccccc2)CC1	none
COc1ccc(NC(=O)c2sc3nc(C)nc(N4CCN(c5ccccn5)CC4)c3c2C)cc1Cl	none
COc1ccc(-c2ccc(C3C(C#N)=C(N)Oc4n[nH]c(C)c43)o2)cc1 (configuration not stated)	MrgX1 agonist 55.4
O=C(CC1C(=O)NCCN1Cc1c(F)cccc1Cl)NCCCn1cccn1 (configuration not stated)	none
CCCCCCCC[n+]1cccc2c3ccccc3ccc21	RGS4 pot -9.88
Cc1nc2nc(-c3cccs3)cn2nc1C	RGS4 pot -7
CCCCCCCCC/C(=N\O)c1ccccn1	RGS4 pot -10

High-throughput results as filed in PubChem BioAssay.
